Test results as given in ChEMBL document CHEMBL1141534, “Synthesis of all stereoisomers of 3-hydroxypipecolic acid and 3-hydroxy-4,5-dehydropipecolic acid and their evaluation as glycosidase inhibitors” (Bioorg Med Chem Lett, 2008).

Tests used:
[1] = target: T1, Beta-glucuronidase (Bos taurus) (UniProt A3KMY8); test: Inhibition of bovine liver beta-glucuronidase; set-up: concentration or dose not given beside the values; settings: concentration not given here
T1 sequence (whole entry): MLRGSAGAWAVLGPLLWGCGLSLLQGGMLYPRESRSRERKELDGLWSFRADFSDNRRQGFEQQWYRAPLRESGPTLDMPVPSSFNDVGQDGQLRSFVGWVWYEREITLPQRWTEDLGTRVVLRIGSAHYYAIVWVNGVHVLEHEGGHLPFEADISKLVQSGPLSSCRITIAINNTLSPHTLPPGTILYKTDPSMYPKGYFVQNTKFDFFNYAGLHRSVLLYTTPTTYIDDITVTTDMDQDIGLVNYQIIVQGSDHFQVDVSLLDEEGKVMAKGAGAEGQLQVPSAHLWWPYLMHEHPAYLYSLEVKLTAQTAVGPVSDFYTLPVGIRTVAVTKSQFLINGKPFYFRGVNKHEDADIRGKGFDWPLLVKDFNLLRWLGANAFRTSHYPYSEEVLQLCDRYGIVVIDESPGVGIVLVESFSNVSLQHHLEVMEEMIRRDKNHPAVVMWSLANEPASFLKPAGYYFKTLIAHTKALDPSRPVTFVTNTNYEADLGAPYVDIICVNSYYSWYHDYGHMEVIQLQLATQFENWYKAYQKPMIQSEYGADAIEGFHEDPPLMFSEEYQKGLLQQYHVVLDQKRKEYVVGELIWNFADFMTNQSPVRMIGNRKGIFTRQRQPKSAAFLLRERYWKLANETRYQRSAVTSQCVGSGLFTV
Outline: (§1)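 Enzyme activity was measured with the matching p-nitrophenyl glycoside as substrate at 10 mM, at each enzyme's optimum pH, with a suitable amount of enzyme per reaction. For line 4, the α-N-acetylgalactosaminidase came from chicken liver.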

Escherichia coli = test: Inhibition of Escherichia coli beta-glucuronidase; set-up: concentration or dose not given beside the values; settings: concentration not given here; outline: as §1
Bos taurus = species on record: Bos taurus; test: (§2) Inhibition of bovine kidney beta-N-acetylglucosaminidase; set-up: concentration or dose not given beside the values; settings: concentration not given here; outline: as §1
[2] = tested on: alpha-N-acetylgalactosaminidase (Gallus gallus); test: Inhibition of chick liver alpha-N-acetylgalactosaminidase; set-up: concentration or dose not given beside the values; settings: concentration not given here
[3] = as §2; set-up: species or system Bos taurus; outline: as §1

In the case of `O=C(O)[C@H]1NCCC[C@@H]1O`, the inhibition [1] is reported as 0.89%, the inhibition (Escherichia coli) is reported as 31% and the inhibition (Bos taurus) is reported as 38%. It also gave an inhibition [2] of 5.2%.

Work on `O=C(O)[C@@H]1NCC=C[C@@H]1O` yielded an inhibition [1] of 10%, an inhibition (Escherichia coli) of 0.9% and an inhibition (Bos taurus) of 0.8%. It also gave an inhibition [2] of 1.3%.

Work on `O=C(O)[C@@H]1NCCC[C@H]1O` yielded an inhibition [1] of 0.62%, an inhibition (Escherichia coli) of 20% and an inhibition (Bos taurus) of 32%. It also gave an inhibition [2] of 1.3%.

With `O=C(O)[C@@H]1NCCC[C@@H]1O` the inhibition [1] was 15%, the inhibition (Escherichia coli) was 23% and the inhibition (Bos taurus) was 47%. For the same compound, the inhibition [2] was 3.2%.

`O=C(O)[C@H]1NCCC[C@H]1O` gave an inhibition [1] of 0.18%, an inhibition (Escherichia coli) of 24% and an inhibition (Bos taurus) of 20%. The inhibition [2] was 2.5%.

Work on `O=C(O)[C@H]1NCC=C[C@H]1O` yielded an inhibition [1] of 8.6%, an inhibition (Escherichia coli) of 3.3% and an inhibition (Bos taurus) of 7.3%. The inhibition [2] was 0.2%.

With `O=C(O)[C@H]1NCC=C[C@@H]1O` the inhibition [1] was 19%, the inhibition (Escherichia coli) was 2% and the IC50 [3] was 720 µM. For the same compound, the inhibition (Bos taurus) was 58% and the inhibition [2] was 25%.

In the case of `O=C(O)[C@@H]1NCC=C[C@H]1O`, the inhibition [1] is reported as 0.2%, the inhibition (Escherichia coli) is reported as 0.9% and the inhibition (Bos taurus) is reported as 15%. It also gave an inhibition [2] of 3.2%.
